Screens as filed in PubChem BioAssay.
PfM18AAP inh: blocks P. falciparum M18 aspartyl aminopeptidase; recombinant PfM18AAP, H-Glu-NHMec fluorogenic cleavage; inhibition, % at 7.35 µM; 290,000 compounds, 1.2% hits;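 active = inhibition above the campaign mean inhibition over all tested compounds plus 3 SD, cut at about 28% in these data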;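 note: 0% = plate median of test compound wells and 100% = 2 mM ZnCl2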
HKDC1 inhibitor: inhibitors of human hexokinase HKDC1; 340,000 compounds, 0.16% hits; recombinant HKDC1, G6PDH/diaphorase resazurin coupled fluorescence; Q2TB90; inhibition, % at 20 µM;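 active = inhibition above about 35% when tested at 20 µM, limit read from the data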;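 note: plate controls were DMSO wells with enzyme for no effect and DMSO wells lacking enzyme for full effect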
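Material – in-house recombinant HK5 (HKDC1) enzyme · Quantity – HKDC1 at 5 µg/mL · Buffer or medium – pH 8.0 Tris buffer with 10 mM MgCl2 · Reagent – glucose with 1 mM ATP · Dosing – single 20 µM dose · Times – reaction time 90 min, room temperature, protected from light · Technique – resorufin fluorescence at 613 nm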
SUMO HTRF inh: blocks human SUMOylation mediated by UBC9. P63279. HTRF SUMOylation assay, SAE1/SAE2 + UBC9, in vitro. inhibition, % at 35 µM. 290,000 compounds, 0.36% hits; in the data active = inhibition above about 50%, passing the limit was not always enough
APOBEC3A inh: blocks human APOBEC3A ssDNA deamination; AID 493011; inhibition, % at 20 µM; recombinant A3A, FAM/TAMRA ssDNA deamination fluorescence; 330,000 compounds, 0.41% hits;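 active = at least 40% inhibition at 20 µM here, with at most 30% in a related deaminase screen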;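 note: plate controls were A3A with DMSO for no effect and wells lacking A3A enzyme for full effect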
Target sequence (P31941 whole entry, looked up): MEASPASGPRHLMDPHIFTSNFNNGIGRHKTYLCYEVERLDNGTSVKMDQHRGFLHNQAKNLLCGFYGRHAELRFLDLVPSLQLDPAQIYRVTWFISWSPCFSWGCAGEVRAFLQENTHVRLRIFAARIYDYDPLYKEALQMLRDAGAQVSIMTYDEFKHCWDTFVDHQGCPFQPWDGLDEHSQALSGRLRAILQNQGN
A3G deaminase: APOBEC3G (human) deaminase inhibition; recombinant A3G, ssDNA deamination FAM/TAMRA fluorescence; inhibition, % at 20 µM; 330,000 compounds, 0.28% hits; AID 493012;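 active = inhibition of at least 40% at 20 µM, with no more than 30% in the related APOBEC3A deaminase screen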;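 note: plate controls were DMSO wells with A3G for no effect and wells lacking A3G enzyme for full effect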
Target sequence (Q9HC16 whole entry, looked up): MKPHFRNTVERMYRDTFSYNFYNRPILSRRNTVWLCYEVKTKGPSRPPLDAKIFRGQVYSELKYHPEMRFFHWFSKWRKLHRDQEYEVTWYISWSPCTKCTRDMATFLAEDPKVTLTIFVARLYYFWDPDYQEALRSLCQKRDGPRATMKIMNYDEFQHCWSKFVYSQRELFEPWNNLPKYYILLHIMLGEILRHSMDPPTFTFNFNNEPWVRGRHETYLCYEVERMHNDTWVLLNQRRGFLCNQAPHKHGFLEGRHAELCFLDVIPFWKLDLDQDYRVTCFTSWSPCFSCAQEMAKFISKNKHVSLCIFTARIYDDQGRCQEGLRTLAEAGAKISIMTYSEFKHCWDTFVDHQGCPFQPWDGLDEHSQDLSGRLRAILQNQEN
PfGluPho inh: PfG6PD (Plasmodium falciparum) enzyme inhibition; inhibition, % at 20 µM; 350,000 compounds, 0.78% hits; PfGluPho enzyme, NADPH resazurin-diaphorase fluorescence;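 active = inhibition reaching at least a set limit at 20 µM in the primary screen, cut at about 59% in these data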;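 note: 0% = DMSO wells with substrate and 100% = DMSO wells lacking glucose-6-phosphate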
PfG6PD confirm: PfG6PD inhibition, single-dose confirmed. shares compounds with PfGluPho inh. recombinant PfGluPho, NADPH-diaphorase-resazurin fluorescence. inhibition, % at 20 µM. 2,400 compounds, 34% hits. AID 504753;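 active = inhibition of at least 50% at 20 µM in any single replicate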;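 note: 0% = DMSO with substrate and 100% = DMSO lacking glucose-6-phosphate substrate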
Diaph ctr 10uM: inhibits diaphorase or oxidizes, flagging false PfG6PD hits. inhibition, % at 20 µM. diaphorase-coupled resazurin reduction, fluorescence, NADPH 10 uM. AID 504862. 820 compounds, 39% hits. shares compounds with PfGluPho inh;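 active = average inhibition reaching 50% or more with the compound at 20 µM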;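 note: resorufin red fluorescence formed as diaphorase reduces resazurin using NADPH; 0% = DMSO with enzyme and 100% = DMSO without enzyme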
Diaphorase 30uM: diaphorase inhibition or oxidation at 30 uM NADPH. shares compounds with PfGluPho inh. inhibition, % at 20 µM. 820 compounds, 29% hits. Diaphorase/resazurin coupled assay, resorufin fluorescence. AID 504863;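 active = inhibition averaging 50% or more, tested at 20 µM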;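 note: 0% = DMSO with enzyme and 100% = DMSO wells lacking diaphorase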
* hit, by the source's call; . = no result given. An excerpt weighted towards active compounds, which were near 2.4% of everything screened.

SMILES	PfM18AAP inh	HKDC1 inhibitor	SUMO HTRF inh	APOBEC3A inh	A3G deaminase	PfGluPho inh	PfG6PD confirm	others
CCOC(=O)c1cc2c(C)n(-c3ccc(N(C)C)cc3)c(C)c2cc(C(=O)OCC)c1=O	3	-1	20	-1	-4	13	.
Cc1ccc(O)c(NC2=C(Cl)C(=O)N(Cc3ccccc3)C2=O)c1	23	3	-18	.	.	85*	30
COc1ccc(CC2CCOC2=O)cc1 (stereo unspecified)	3	-5	11	3	4	5	.
COc1ccc2o/c(=N\O)c(C(=O)Nc3ccccc3OC)cc2c1	7	-9	-5	-3	-1	-2	.
Cc1ccc(NC(=O)NC(=O)CN2CCN(c3ccc(O)cc3)CC2)c(C)c1	30*	11	-7	2	31	72*	40
Cc1ccc(S(=O)(=O)/N=C2/C=C(C3C(=O)CC(C)(C)CC3=O)C(=O)c3ccccc32)cc1	-1	28	23	-5	-2	72*	73*	Diaph ctr 10uM=43;Diaphorase 30uM=45
CC1=C(C(=O)Nc2cccnc2)C(c2ccc3c(c2)OCO3)C2=C(CCCC2=O)N1 (stereo unspecified)	6	3	6	-2	-5	-4	.
O=C(N/N=C/c1cccnc1)c1cccc(S(=O)(=O)Nc2cccc(Cl)c2)c1	0	0	27	4	-7	2	.
CCN(C[C@H]1N[C@@](CC)(C(=O)OC)[C@H]2C(=O)N(C)C(=O)[C@@H]12)C(=O)C1CCCCC1	.	-5	.	-1	-4	-1	.
CC(NC(N)=O)C(=O)Nc1ccc(Cl)c(S(=O)(=O)Nc2ccc(Cl)cc2)c1 (stereo unspecified)	-16	-6	12	0	-2	-18	.
CC(=NNC(=S)N1CCCC1)c1ccccn1	.	.	.	.	.	67*	12
CCOC(=O)C1=C(CC)Nc2ccccc2N/C1=N\S(=O)(=O)c1cccc(C(C)=O)c1	.	0	.	1	0	-18	.
CCC(C)N=CC1=C(O)C(C(=O)OC)C(C)(C)CC1=O (stereo unspecified)	3	-5	36	-1	-7	-22	.
O=C(c1ccc2c(c1)N(Cc1ccccc1F)C(=O)c1ccccc1S2)N1CCOCC1	-4	1	22	4	-1	69*	35
S=C(NCc1ccco1)NCc1ccco1	.	-11	.	.	.	79*	39
S=C(c1ccc(OCc2ccccc2)cc1)N1CCCC1	3	-3	-6	0	-9	-7	.
O=C(O)c1ccccc1C(=O)c1ccc2c(c1)N(Cc1cccc(F)c1)C(=O)CO2	6	9	-1	0	-1	93*	58*	Diaph ctr 10uM=58*;Diaphorase 30uM=52*
Nc1c(O)cccc1C(=O)O	.	21	.	8	2	108*	80*	Diaph ctr 10uM=0;Diaphorase 30uM=0
NC(=S)N/N=C/c1ccccc1O	24	-25	17	2	-4	-35	.
Cc1coc2c1c(C)cc1oc(=O)c(CC(=O)N[C@@H](C)C(=O)O)c(C)c12	-8	-4	14	0	3	0	.
COc1ccc(C(=O)Nc2cc(C)on2)cc1OC	-1	-4	2	-3	-3	-6	.
CC1(OC(=O)C2CCCC2)C(=O)C=C2C=C(c3ccsc3)N(C3CCCC3)C=C2C1=O (stereo unspecified)	.	23	-13	-4	-6	63*	38
CCCC(=O)Nc1sc(Cc2ccccc2)c(C)c1C(N)=O	15	-27	16	-1	0	59*	25
C=CCc1cccc(/C=N/NC(=O)c2ccccc2Br)c1O	18	-15	-1	-2	-3	75*	27
Cc1cccc(S(=O)(=O)Nc2cc(Cl)ccc2N2CCOCC2)c1	.	-2	.	-1	-6	87*	31
SMILES	PfM18AAP inh	HKDC1 inhibitor	SUMO HTRF inh	APOBEC3A inh	A3G deaminase	PfGluPho inh	PfG6PD confirm	others
COc1ccc(NC(=O)c2ccc(C)cc2)cc1	-1	-1	-2	-1	-6	44	.
O=C(CSc1n[nH]c(-c2cccnc2)n1)Nc1ccccc1[N+](=O)[O-]	-3	0	1	-1	-5	-3	.
CC[C@H]1c2[nH]c3ccccc3c2C[C@H]2C(=O)N(c3ccc(F)cc3)C(=O)N21	.	-3	.	-3	4	19	.
Cc1ccc2nc(-c3ccccc3)cn2c1	-12	2	4	-3	-9	79*	40
CCOc1ccccc1NC(=O)CCCNC(=O)Cn1cnc2sc(C)c(C)c2c1=O	0	-4	12	-3	-13	67*	45
CC(C)(NC(=O)c1ccccc1)c1nc2ccccc2s1	.	-2	.	4	22	60*	38
CN(C)S(=O)(=O)c1ccc(S(=O)(=O)Nc2ccc3c(c2)oc2ccccc23)cc1	2	-4	-3	2	-1	-27	.
COc1ccc(CSc2nnc(Cc3sc(-c4ccccc4)nc3-c3ccccc3)o2)cc1	-9	9	-60	0	-3	-1	.
COc1cc(/C=N/NC(=O)c2ccc(CN3C(=O)c4cccc5cccc3c45)cc2)cc(OC)c1O	22	5	8	5	1	64*	43
CC(C)(C)c1cc(CCC(=O)NCCc2ccccn2)cc(C(C)(C)C)c1O	-6	0	2	-4	-14	1	.
O=C(c1ccco1)N1CCN(C(=O)c2ccc(-c3ccc([N+](=O)[O-])cc3)o2)CC1	.	7	.	5	23	64*	-6
O=C1C=C(NCCc2cc(Br)c(O)c(Br)c2)C(=O)c2ncccc21	.	30	.	.	.	115*	101*	Diaph ctr 10uM=46;Diaphorase 30uM=35
COCc1cc(C)nc2sc(C(=O)N3CCN(c4ccccc4)CC3)c(N)c12	5	0	19	-5	1	-4	.
O=C(Nn1cnnc1)c1ccc(Cl)cc1[N+](=O)[O-]	25	4	8	-2	2	-4	.
COc1ccc2c(c1)sc1nc(-c3ccccc3)cn12	0	7	-10	0	1	98*	26
Cc1onc(-c2ccccc2)c1C(=O)N/N=C/c1cccs1	-2	0	-9	1	-1	62*	44
CC(C)(C)NC(=O)C(c1ccncc1)N(C(=O)c1csnn1)c1ccccc1 (stereo unspecified)	6	7	-2	1	0	-6	.
N#Cc1c(NC(=O)Cn2nc(C(F)(F)F)c3c2CCCC3)sc2c1CCC2	5	-18	21	0	25	70*	43
Cc1ccc(NC(=O)CSc2nnc(-c3ccncc3)n2C)cc1C	-8	-2	-2	0	0	-1	.
